17 molecules from ChEMBL document CHEMBL2401696, “Stereoselective synthesis and anti-proliferative effects on prostate cancer evaluation of 5-substituted-3,4-diphenylfuran-2-ones” (Eur J Med Chem, 2013) can be followed below.

Assay [1] concerns the target T1, Prostaglandin G/H synthase 2 (Ovis aries) (UniProt P79208).
T1 sequence (whole entry): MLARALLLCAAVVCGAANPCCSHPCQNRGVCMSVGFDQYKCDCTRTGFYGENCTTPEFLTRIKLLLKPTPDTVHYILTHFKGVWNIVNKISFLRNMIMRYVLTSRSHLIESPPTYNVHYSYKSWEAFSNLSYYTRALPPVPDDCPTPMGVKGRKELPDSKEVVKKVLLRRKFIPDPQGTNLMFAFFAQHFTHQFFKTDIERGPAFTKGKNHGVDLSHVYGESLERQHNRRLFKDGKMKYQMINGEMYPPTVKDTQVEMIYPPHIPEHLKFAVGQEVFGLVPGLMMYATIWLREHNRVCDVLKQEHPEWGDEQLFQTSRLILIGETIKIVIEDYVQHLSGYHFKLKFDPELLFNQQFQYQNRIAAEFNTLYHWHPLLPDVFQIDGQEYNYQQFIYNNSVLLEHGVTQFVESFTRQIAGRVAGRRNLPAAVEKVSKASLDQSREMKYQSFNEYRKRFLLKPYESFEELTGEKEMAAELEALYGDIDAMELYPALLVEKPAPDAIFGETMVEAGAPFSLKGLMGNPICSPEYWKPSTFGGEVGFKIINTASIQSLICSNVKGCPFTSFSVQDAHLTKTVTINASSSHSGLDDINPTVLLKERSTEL
Nature of the assay: Inhibition of ovine COX-2 assessed as using arachidonic acid as substrate at 10 uM preincubated for 5 mins prior to substrate addition measured after 2 mins by enzyme immunoassay relative to control.

Assay [2] has as its target T2, Prostaglandin G/H synthase 1 (Ovis aries) (UniProt P05979).
T2 sequence (whole entry): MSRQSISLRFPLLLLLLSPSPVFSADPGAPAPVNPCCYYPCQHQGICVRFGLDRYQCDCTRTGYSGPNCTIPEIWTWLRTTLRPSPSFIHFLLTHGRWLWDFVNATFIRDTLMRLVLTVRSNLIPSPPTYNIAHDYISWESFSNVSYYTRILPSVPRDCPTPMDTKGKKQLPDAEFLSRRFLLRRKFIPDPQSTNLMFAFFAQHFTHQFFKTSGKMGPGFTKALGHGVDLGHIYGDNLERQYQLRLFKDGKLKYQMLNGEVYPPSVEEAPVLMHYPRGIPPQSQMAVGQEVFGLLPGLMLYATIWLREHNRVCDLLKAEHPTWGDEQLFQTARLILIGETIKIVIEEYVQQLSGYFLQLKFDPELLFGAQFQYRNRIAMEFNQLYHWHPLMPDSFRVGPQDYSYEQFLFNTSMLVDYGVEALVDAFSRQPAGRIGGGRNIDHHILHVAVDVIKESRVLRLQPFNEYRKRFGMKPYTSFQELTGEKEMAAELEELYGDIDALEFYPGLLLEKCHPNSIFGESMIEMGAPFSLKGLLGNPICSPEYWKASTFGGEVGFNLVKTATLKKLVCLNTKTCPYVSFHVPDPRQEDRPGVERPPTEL
Kind of assay: Inhibition of ovine COX-1 assessed as using arachidonic acid as substrate at 10 uM preincubated for 5 mins prior to substrate addition […] by enzyme immunoassay relative to control.

Assay [3] has as its system PC-3. Kind of assay: Antiproliferative activity against human PC3 cells expressing PCDNA after 72 hrs by MTT assay. The following applies: PC-3, 72 h. The assay is classed as functional, cell-based. In a few lines:
(§1)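 Cells (PC3 and its PCDNA- and SKP2-transfected lines, DU145) grown in RPMI 1640 with 10% FBS; G418 added for transfected lines. Exponential cells seeded 1 × 10⁴/well, 24 h at 37 °C, then fresh medium with compounds at several concentrations for 72 h. MTT 1–3 h at 37 °C, dissolved in 4% HCl/96% isopropanol, absorbance 570 nm. Triplicate per concentration; IC50 from dose–response curves.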
On the technique in general: Tetrazolium assays rely on reduction of a dye to a coloured formazan, in cell work by metabolically active cells.

The test system of assay [4] is PC-3. Nature of the assay: Antiproliferative activity against human PC3 cells expressing SKP2 after 72 hrs by MTT assay. The assay is classed as functional, cell-based. The following applies: PC-3, 72 h. In a few lines:
as §1

Assay [5] has as its system PC-3. Nature of the assay: Antiproliferative activity against human PC3 cells after 72 hrs by MTT assay. Type of assay: functional, cell-based. The conditions noted are these: PC-3, 72 h. In a few lines: as §1
A further assay has as its system DU-145. Kind of assay: Antiproliferative activity against human DU145 cells after 72 hrs by MTT assay. The assay is classed as functional, cell-based. The conditions noted are these: DU-145, 72 h. In a few lines:
as §1

The target in assay [6] is T1, Prostaglandin G/H synthase 2 (Ovis aries). Nature of the assay: Inhibition of ovine COX-2 assessed as using arachidonic acid as substrate at 10 uM preincubated for 5 mins prior to substrate addition measured after 2 hrs by enzyme immunoassay relative to control. The following applies: in the assay text read “after 2 mins” for “after 2 hrs”. The method in brief: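 Ovine COX-1 or COX-2 with heme in 0.1 M Tris-HCl pH 8.0, 5 mM EDTA, 2 mM phenol; compound (0.001–100 µM final, DMSO stocks) preincubated 5 min at 37 °C, then arachidonic acid added, stopped with 1 M HCl after 2 min. PGF2α (SnCl2 reduction) quantified by competitive EIA at 412 nm; % inhibition vs controls; mean of two determinations.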

Assay [7] has as its target T3, Prostaglandin G/H synthase 2 (Ovis aries, UniProt P79208).
T3 sequence (P79208 whole entry): T1 sequence (whole entry)
Nature of the assay: Inhibition of ovine COX-2 assessed as using arachidonic acid as substrate preincubated for 5 mins prior to substrate addition measured […] by enzyme immunoassay.

Assay [8] has as its target T4, Prostaglandin G/H synthase 1 (Ovis aries, UniProt P05979).
T4 sequence (P05979 whole entry): T2 sequence (whole entry)
Kind of assay: Inhibition of ovine COX-1 assessed as using arachidonic acid as substrate preincubated for 5 mins prior to substrate addition […] by enzyme immunoassay.

The source made the active and inactive calls. No cut-off for these calls is given here.

Take `CS(=O)(=O)c1ccc(C2=C(c3ccccc3Cl)C(=O)O/C2=C\c2ccc(Cl)cc2)cc1`: the inhibition (commonly the drop in the measured response relative to a control, in per cent) in assay [1] was found to be 32.7%. Moreover, the inhibition entry in [2] was “inactive”. For the same molecule, the half-maximal inhibitory concentration (IC50) in the assay with PC-3 [3] and with PC-3 [4] was more than 50 µM throughout.

As to `COC1(C)OC(=O)C(c2ccc(F)cc2)=C1c1ccc(S(C)(=O)=O)cc1` (stereo not given), the inhibition in assay [1] was found to be 32.4%. Moreover, the concentration for half-maximal inhibition (IC50) – broadly, the concentration that inhibits the measured activity by half – was more than 50 µM in the assay on PC-3 [5], more than 50 µM with DU-145, 36.4 µM in the assay on PC-3 [3] and more than 50 µM with PC-3 [4].

Consider `COc1cc(/C=C2\OC(=O)C(c3ccc(F)cc3)=C2c2ccc(S(C)(=O)=O)cc2)ccc1O`, for which the inhibition in assay [6] amounted to 43.6%. Besides, the IC50 in the assay with PC-3 [5] was more than 50 µM; in the assay with DU-145, more than 50 µM; with PC-3 [3], more than 50 µM; in [7], 17.6 µM; in the assay with PC-3 [4] it was 10.7 µM.

Consider `COc1ccc(/C=C2\OC(=O)C(c3ccccc3)=C2c2ccc(S(C)(=O)=O)cc2)cc1`, for which the inhibition in assay [2] stood at 65.9%; in [6], 16.7%. For the same molecule, the half-maximal inhibitory concentration (IC50) in assay [8] is 8.2 µM; with PC-3 [3] it was more than 50 µM; in the assay with PC-3 [4] it was more than 50 µM.

As to `COc1ccccc1/C=C1\OC(=O)C(c2ccc(F)cc2)=C1c1ccc(S(C)(=O)=O)cc1`, in assay [2], the inhibition entry is “inactive”. In addition, in assay [6], the inhibition stood at 45.6%. Further, the half-maximal inhibitory concentration (IC50) is more than 50 µM in the assay with PC-3 [5]; more than 50 µM with DU-145; 18.2 µM in the assay with PC-3 [3]; 13.9 µM in assay [7]; 25.1 µM with PC-3 [4].

In the case of `CS(=O)(=O)c1ccc(C2=C(c3ccccc3Cl)C(=O)O/C2=C\c2cccc([N+](=O)[O-])c2)cc1`, the values for the inhibition in assay [1] and in [2] were 59.2% and 7.01%, respectively. The IC50 is more than 50 µM in the assay with PC-3 [3], 7.1 µM in assay [7] and more than 50 µM in the assay with PC-3 [4].

On to `CS(=O)(=O)c1ccc(C2=C(c3ccccc3)C(=O)O/C2=C\c2ccc3c(c2)OCO3)cc1`, for which the inhibition in assay [1] came out at 24.6%. For the same molecule, the IC50 is more than 50 µM in the assay on PC-3 [5], more than 50 µM in the assay with DU-145, 37.2 µM with PC-3 [3] and 50.6 µM in the assay with PC-3 [4].

In the case of `COc1ccccc1/C=C1\OC(=O)C(c2ccccc2)=C1c1ccc(S(C)(=O)=O)cc1`, the inhibition in assay [1] came to 72.6%; in assay [2] it was 71%. The IC50 in [8] is 3.1 µM; with PC-3 [3] it was more than 80 µM; in assay [7] it was 3 µM; with PC-3 [4], more than 90 µM.

For the molecule `CC(C)=C1OC(=O)C(c2ccccc2Cl)=C1c1ccc(S(C)(=O)=O)cc1`, the results for the inhibition in assay [1] and in assay [2] were 24.1% and 18.6%, respectively. Also, the IC50 was more than 50 µM with PC-3 [5], more than 50 µM in the assay on DU-145, 40.5 µM in the assay on PC-3 [3] and 15.4 µM in the assay on PC-3 [4].

`CN(C)c1ccc(/C=C2\OC(=O)C(c3ccc(F)cc3)=C2c2ccc(S(C)(=O)=O)cc2)cc1`: the inhibition entry in [2] and in [6] was “inactive” each time. The half-inhibitory concentration (IC50) was more than 50 µM in the assay on PC-3 [5], more than 50 µM in the assay on DU-145, more than 50 µM with PC-3 [3] and 47.2 µM in the assay with PC-3 [4].

Regarding `CS(=O)(=O)c1ccc(C2=C(c3ccccc3Cl)C(=O)O/C2=C\c2ccccc2)cc1`, the inhibition in assay [6] was 59.1%. The IC50 in the assay on PC-3 [5] is more than 50 µM; in the assay with DU-145, more than 50 µM; in the assay on PC-3 [3] it was more than 50 µM; in assay [7], 7.3 µM; with PC-3 [4], 5.48 µM.

Take `COc1ccccc1/C=C1\OC(=O)C(c2ccccc2Cl)=C1c1ccc(S(C)(=O)=O)cc1`: in assay [1], the inhibition stood at 44.2%. Also, the inhibition result in [2] is “inactive”. The half-maximal inhibitory concentration (IC50) in the assay on PC-3 [5] was more than 50 µM; in the assay on DU-145, more than 50 µM; with PC-3 [3] it was 25.5 µM; in assay [7], 14.6 µM; in the assay with PC-3 [4] it was 45.8 µM.

With `CS(=O)(=O)c1ccc(C2=C(c3ccccc3Cl)C(=O)O/C2=C\c2ccc(O)cc2)cc1`, the inhibition in [1] was determined as 2.27%. The IC50 in the assay with PC-3 [3] and in the assay with PC-3 [4] was more than 50 µM in each case.

For the molecule `COc1cc(/C=C2\OC(=O)C(c3ccc(F)cc3)=C2c2ccc(S(C)(=O)=O)cc2)cc(OC)c1OC`, the inhibition in [1] turned out to be 20.8%. For the same molecule, the 50% inhibitory concentration (IC50) in the assay on PC-3 [5] was more than 50 µM; with DU-145, more than 50 µM; in the assay with PC-3 [3], more than 50 µM; in the assay with PC-3 [4] it was 25.4 µM.

As for `COc1ccc(/C=C2\OC(=O)C(c3ccccc3Cl)=C2c2ccc(S(C)(=O)=O)cc2)cc1`, in [2], the inhibition worked out at 61.2%. Besides, the figures for the concentration for half-maximal inhibition (IC50) (in assay [8]; in the assay on PC-3 [3]; with PC-3 [4]) were 8.5 µM, more than 50 µM and more than 50 µM, respectively. Also, the inhibition entry in [6] was “inactive”.

As for `CS(=O)(=O)c1ccc(C2=C(c3ccc(F)cc3)C(=O)OC2)cc1`, the inhibition in [2] was 28.5%; in assay [6] it was 66.9%. Besides, the IC50 in the assay with PC-3 [3] was more than 50 µM; in assay [7], 9.2 µM; with PC-3 [4], more than 50 µM.

Take `CS(=O)(=O)c1ccc(C2=C(c3ccccc3Cl)C(=O)OC2)cc1`: the inhibition entry in assay [2] is “inactive”. In addition, in [6], the inhibition was found to be 7.97%. Also, the IC50 in the assay with PC-3 [3] and in the assay with PC-3 [4] was more than 50 µM each time.
